Experimental data published in ChEMBL document CHEMBL1145497, “A novel Giardia lamblia nitroreductase, GlNR1, interacts with nitazoxanide and other thiazolides” (Antimicrob Agents Chemother, 2007).
pKi: −log10 of the molar value. Calls of active or inactive are those of the source. The calls are words filed in the database; no cut-off is given here.

Tests used:
[1] = tested on: Giardia duodenalis; experiment: Inhibition of Giardia lamblia recombinant nitroreductase 1 (EAA43030.1) expressed in Escherichia coli at 5 uM
In short: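 Six-His-tagged recombinant enzyme expressed in E. coli (1 mM IPTG, 3.5 h) and Ni-column purified. Photometric NADH-oxidation assay in 50 mM Tris-Cl pH 7.0 with 25 μM dinitrotoluene substrate, 0.15 mM NADH final, and inhibitors at 5 μM against a DMSO control. After 5 min preincubation, A340 was read over 0–20 min. Activity came from the linear slope as μkat/g protein; triplicate, mean ± SE.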

[2] = tested on: Giardia intestinalis; experiment: Reduction of nitroreductase 1 expression level in Giardia lamblia trophozoites at 25 uM after 3 hrs by RT-PCR assay; assay type: functional, organism-based; details: Giardia duodenalis
In short: (§1)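 G. lamblia WB clone C6 trophozoites grown anaerobically in modified TYI-S-33 to near confluence, exposed to compound at 25 μM (DMSO control) for 3 h, then harvested. RNA extracted with DNase I digestion; transcript levels of GlNR1, GlGDH1 and GlACT1 quantified by real-time RT-PCR.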

[3] = Inhibition of Giardia lamblia recombinant nitroreductase 1 (EAA43030.1) expressed in Escherichia coli; set-up: species or system Giardia duodenalis
In short: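 His6-tagged recombinant GlNR1 from IPTG-induced E. coli, Ni-column purified. Photometric NADH oxidation assay in 50 mM Tris-Cl pH 7.0 with dinitrotoluene substrate, 0.15 mM NADH final, 5 min preincubation, A340 read over 0–20 min.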

[4] = tested on: Giardia intestinalis; experiment: Reduction of GDH expression level in Giardia lamblia trophozoites at 25 uM after 3 hrs by RT-PCR assay; assay type: functional, organism-based; details: Giardia duodenalis; in short: as §1
[5] = tested on: Giardia intestinalis; experiment: Growth inhibition of Giardia lamblia; assay type: functional, organism-based; details: Giardia duodenalis
[6] = tested on: Giardia intestinalis; experiment: Reduction of ACT1 expression level in Giardia lamblia trophozoites at 25 uM after 3 hrs by RT-PCR assay; assay type: functional, organism-based; details: Giardia duodenalis; in short: as §1

| SMILES | Activity [1] | Activity [2] | inhibition [1] | pKi [3] | Activity [4] | Activity [5] | Activity [6] |
| --- | --- | --- | --- | --- | --- | --- | --- |
| Cc1ncc([N+](=O)[O-])n1CCO | inactive |  |  |  |  |  |  |
| CC(=O)Oc1ccccc1C(=O)Nc1ncc([N+](=O)[O-])s1 [NITAZOXANIDE] |  | Active | > 75% | 6.52 | Active | Active | Active |
| COc1cccc(C(=O)Nc2ncc([N+](=O)[O-])s2)c1O |  |  | > 75% |  |  | Active |  |
| CC(=O)Oc1c(C)cccc1C(=O)Nc1ncc([N+](=O)[O-])s1 |  |  | > 75% |  |  | Active |  |
| O=C(Nc1ncc([N+](=O)[O-])s1)c1ccccc1O |  |  | > 75% |  |  | Active |  |
